Screens as filed in PubChem.
KCNQ1 block: human KCNQ1 channel inhibition | P51787 | B-score at 10 µM | 310,000 tested, 1.3% active | CHO-K1 KCNQ1, FluxOR thallium flux fluorescence; active compounds read high;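 active = compounds whose thallium flux B-score, printed positive for inhibition, exceeds three library SD while starting fluorescence stays within three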;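 note: channel opened by potassium depolarization with thallium stimulus after 20 min compound exposure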
Cl transport mod: modulates chloride dependent transport by human KCC2; B-score of Tl+ flux slope (higher = more flux/activation; lower = inhibition) at 10 µM; AID 1456; KCC2 cells, thallium flux FluoZin-2 fluorescence; 190,000 tested, 2.2% active; Q9H2X9;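 active = thallium flux slope and its plate-corrected score both differing from the plate sample mean at a set confidence after two filtering rounds, in either direction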;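 note: slope of fluorescence scaled to starting intensity during 10 to 20 s after thallium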
hERG protect: shields human hERG channel from block by proarrhythmic agents; Q12809; 310,000 tested, 0.51% active; activation (rescue from dofetilide block), less the hit threshold, % at 10 µM; CHO-hERG, FluxOR thallium flux, dofetilide IC70 present;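 active = activation above the mean of controls blocked by dofetilide plus 5 SD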;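 note: thallium influx through hERG after potassium depolarization seen as dye fluorescence rise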
Target sequence (Q12809 whole entry, looked up): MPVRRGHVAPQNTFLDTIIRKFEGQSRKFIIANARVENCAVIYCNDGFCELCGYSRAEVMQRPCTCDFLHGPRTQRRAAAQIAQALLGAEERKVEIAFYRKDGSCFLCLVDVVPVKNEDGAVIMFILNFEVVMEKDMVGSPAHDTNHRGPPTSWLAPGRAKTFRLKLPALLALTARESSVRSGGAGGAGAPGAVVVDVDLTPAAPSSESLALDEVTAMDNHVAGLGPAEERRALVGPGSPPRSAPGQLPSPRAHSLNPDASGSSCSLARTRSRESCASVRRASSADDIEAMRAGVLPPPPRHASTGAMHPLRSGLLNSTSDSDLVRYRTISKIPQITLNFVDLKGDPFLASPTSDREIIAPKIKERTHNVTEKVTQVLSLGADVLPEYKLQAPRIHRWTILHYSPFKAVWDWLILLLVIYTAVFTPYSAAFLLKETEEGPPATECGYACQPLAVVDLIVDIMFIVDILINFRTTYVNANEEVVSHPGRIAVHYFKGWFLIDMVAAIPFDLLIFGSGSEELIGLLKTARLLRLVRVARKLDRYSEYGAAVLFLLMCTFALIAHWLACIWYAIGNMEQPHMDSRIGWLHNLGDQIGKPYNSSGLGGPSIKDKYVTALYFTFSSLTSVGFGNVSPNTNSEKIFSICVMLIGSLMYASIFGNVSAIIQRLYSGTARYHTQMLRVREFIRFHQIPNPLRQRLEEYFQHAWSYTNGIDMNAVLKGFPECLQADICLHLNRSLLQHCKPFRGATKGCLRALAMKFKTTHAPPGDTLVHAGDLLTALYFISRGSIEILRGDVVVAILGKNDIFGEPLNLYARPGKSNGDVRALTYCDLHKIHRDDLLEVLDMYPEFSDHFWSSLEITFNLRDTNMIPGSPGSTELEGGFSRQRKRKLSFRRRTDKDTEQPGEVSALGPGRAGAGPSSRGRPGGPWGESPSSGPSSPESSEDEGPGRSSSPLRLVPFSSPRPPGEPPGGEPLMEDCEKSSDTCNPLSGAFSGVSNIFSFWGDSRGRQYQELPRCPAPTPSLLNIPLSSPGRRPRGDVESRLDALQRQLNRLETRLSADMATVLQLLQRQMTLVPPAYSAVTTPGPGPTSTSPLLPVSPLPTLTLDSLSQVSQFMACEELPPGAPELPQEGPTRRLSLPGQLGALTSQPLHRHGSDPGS
AI-2 QS modul: Vibrio harveyi AI-2 quorum sensing modulation. Vibrio harveyi JMH597 AI-2 luminescence/OD600 ratio, 9 h; active compounds read low; strain lacks LuxN and CqsS sensors; 0 = neutral-control median. activity change, % at 7.5 µM. 300,000 tested, 0.4% active; in the data active = activity change below about -75%, passing the limit was not always enough; inconclusive = no clear call, values can overlap the other calls;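 note: luminescence divided by OD600 gain over 9 h not by final OD600 alone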
KCNQ1 pot: potentiators or activators of human KCNQ1 potassium channel; P51787; CHO-K1 KCNQ1, thallium flux FluxOR fluorescence; active compounds read high; B-score at 10 µM; 310,000 tested, 0.35% active; AID 2648;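 active = fluorescence ratio B-score, a plate-corrected score, at least three library SD, with initial intensity B-score within 5 SD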
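System: CHO-K1 cells stably expressing KCNQ1 / Medium: assay buffer for compound exposure, DMSO matched across wells / Reagent: thallium- and potassium-containing depolarizing buffer / Compound: one concentration, matched DMSO / Incubation: 20 min compound pretreatment at room temperature / Measured by: kinetic FluxOR fluorescence, 10 s baseline plus 110 s post-stimulus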
SUMO Mot1 rescue: inhibitors of SUMOylation pathway: yeast Mot1-301 growth rescue | 320,000 tested, 1% active | S. cerevisiae Mot1-301 growth rescue, ATP luminescence, 38.5C; percent above DMSO median, 100 means doubled | growth rescue, % at 18.8 µM;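 active = every valid replicate shows activation above 250% relative to neutral control wells; inactive = the rest, any valid replicate at or below 250%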;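 note: OY570 slx delta 5 strain wells were the positive control but not used for scaling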
KCC2 secondary: confirmation of human KCC2 transport modulators; shares compounds with Cl transport mod; HEK293-KCC2, thallium flux, FluoZin2 fluorescence; active compounds read high; normalised thallium flux (F/F0 slope) at 10 µM; 3,700 tested, 15% active; AID 1713;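 active = thallium flux slope above the same plate's solvent-only control mean plus 3 SD; inconclusive = the two replicate wells disagree; inactive = no significant difference from solvent-only control wells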
KCC2 bumet counter: thallium flux persisting under bumetanide in KCC2 cells, counter-screen secondary assay; HEK293-KCC2 + bumetanide/ouabain, thallium flux FluoZin2; active compounds read high; shares compounds with Cl transport mod; normalized thallium flux at 10 µM; 3,700 tested, 49% active;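 active = thallium entry rate above the same plate's blocked-transporter control wells by more than 3 SD; inconclusive = the two repeat wells disagree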;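 note: raw slope of fluorescence over initial fluorescence between 10 and 20 s after thallium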
KCC2 secondary2: confirmation of human KCC2 transport modulators. shares compounds with Cl transport mod. HEK293-KCC2, thallium flux FluoZin2 fluorescence; actives lie on both sides; F/F0 rise rate, 10–20 s post-thallium. normalized thallium flux at 10 µM. 3,700 tested, 23% active. AID 1715;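 active = thallium flux slope more than 3 SD above or below the plate's solvent-only control mean, mostly below; inconclusive = the two repeat wells disagreed; inactive = no significant shift from solvent-only controls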;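 note: raw slope with 0.1% DMSO as baseline and bumetanide as block control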
HEK counter1: counter-screen for KCC2 modulators: effect in parental HEK293 cells; 3,700 tested, 46% active; AID 1716; thallium flux FluoZin2, ouabain; baseline-ratio fluorescence slope, 10–20 s after thallium; shares compounds with Cl transport mod; thallium flux rate (normalised fluorescence) at 10 µM;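 active = thallium flux rate significantly above the same plate's solvent-only control wells, beyond their mean plus 3 SD; inconclusive = the two replicate wells gave conflicting results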
KCC2 retest ouab: confirmation of human KCC2 modulators with ouabain; HEK293-KCC2, thallium flux FluoZin2 fluorescence; bidirectional: low = inhibitor, high = activator; raw Tl+ flux slope (below DMSO = inhibition, above = activation) at 10 µM; 3,700 tested, 48% active; shares compounds with Cl transport mod;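 active = thallium flux slope beyond 3 SD from same-plate DMSO control mean in most replicates, usually higher, sometimes lower; inconclusive = repeat tests gave conflicting results; inactive = no significant difference from controls in most replicates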;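 note: slope of initial-normalized fluorescence between seconds 10 and 20 after thallium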
HEK293 Tl flux2: counter-screen for KCC2 modulators: effect in parental HEK293 cells; AID 1718; thallium flux slope at 10 µM; shares compounds with Cl transport mod; 3,700 tested, 33% active; thallium flux FluoZin-2 fluorescence slope;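 active = thallium flux slope above the same plate's solvent-control mean plus 3 SD in both duplicate wells; inconclusive = duplicate wells that disagreed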;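 note: run without ouabain in cells lacking the KCC2 cotransporter; slope of fluorescence scaled to its starting value between 10 and 20 s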
* marks the source's active call; other numbers are inactive results; i = inactive; u = inconclusive; x = no result shown. In the library only some 4.2% were active in any assay of this set; here they are far more common.

SMILES | KCNQ1 block | Cl transport mod | hERG protect | AI-2 QS modul | KCNQ1 pot | SUMO Mot1 rescue | KCC2 secondary | KCC2 bumet counter | KCC2 secondary2 | HEK counter1 | KCC2 retest ouab | HEK293 Tl flux2
Cc1nn(-c2ccccc2)c(Cl)c1/C=C1\SC(=S)NC1=O | i | 35* | 19* | 92 | 28* | -8 | 0.037* | 0.16* | 0.038 | 0.063* | 0.067* | 0.027*
Cc1oc(-c2ccccc2)nc1C(=O)Nc1nccs1 | i | 7.7* | -13 | 7 | i | 6 | 0.01 | 0.016* | 0.032 | 0.0097* | 0.022 | 0.012*
CN(CCCNC(=O)CSc1cc(=O)n(C)c2cc(Cl)ccc12)Cc1ccccc1 | i | 1 | -10 | 8 | i | 25 | x | x | x | x | x | x
CCn1c(C(=O)O)c(S(=O)(=O)c2ccc(Cl)cc2)c2ccccc21 | i | x | -9 | 5 | i | -18 | x | x | x | x | x | x
S=c1nc(-c2ccccc2)[nH]c2ccc(Br)cc12 | i | 107* | 59* | 3 | 101* | 7 | 0.025* | 0.12* | 0.099* | 0.11* | 0.11* | 0.096*
COc1ccc(-c2nc(=S)c3ccc4ccccc4c3[nH]2)cc1 | i | 79* | 63* | -8 | 77* | x | 0.022* | 0.11* | 0.048* | 0.086* | 0.08* | 0.04*
Cn1c(NC(=O)c2ccccc2)cc(=O)n(C)c1=O | i | 1 | -9 | 18 | i | x | x | x | x | x | x | x
S=C(N/N=C/c1ccc(Cl)c(Cl)c1)Nc1ccccc1Cl | i | 3.9* | -4 | 28 | i | -2 | 0.011 | 0.03* | 0.035 | 0.016* | 0.032* | 0.012*
O=C(CCn1c(=O)oc2ccccc21)Nc1ccc2c(c1)OCCO2 | i | 0.28 | -17 | 6 | i | 2 | x | x | x | x | x | x
C/C(CCC(C)C)=N\Nc1cc(C)c2ccccc2n1 | i | -0.093 | -12 | x | i | -16 | x | x | x | x | x | x
CSc1sc(C(=O)O)c2c1C(=O)CCC2 | i | -4* | -8 | 22 | i | -20 | 0.0099 | u | 0.035 | 0.0076 | 0.023 | 0.011
CC(C)c1ccc(NC(=S)NNC(=O)c2cccs2)cc1 | i | 25* | 0 | 33 | i | 35 | u | 0.038* | 0.027 | 0.018* | u | u
COc1ccc(OC)c(-c2cc(C(=O)N3CCCc4ccccc43)no2)c1 | i | x | -12 | 0 | i | -17 | x | x | x | x | x | x
COc1ccc(COC(=O)CCc2c[nH]c3ccccc23)cc1F | i | x | -9 | 9 | i | -11 | x | x | x | x | x | x
Cc1ccc(-n2ncc3c(SCC(=O)NNC(=O)c4ccco4)ncnc32)cc1 | i | 37* | 1 | 6 | i | -7 | u | 0.041* | u | 0.035* | 0.035* | 0.032*
Cc1cc(C)cc(C(=O)N2CCCCCC2)c1 | i | 0.54 | -18 | 17 | i | x | x | x | x | x | x | x
CC(=O)c1cccc(NC(=O)Nc2ccc(C(=O)N3CCCC3)cc2)c1 | i | 7.4* | -4 | 22 | i | -30 | u | 0.0038 | 0.027 | 0.0064 | 0.016 | 0.0094
COC(=O)c1sc(=S)n(Cc2ccccc2)c1C | i | -2.2 | -4 | 7 | i | -23 | x | x | x | x | x | x
O=C(CCn1c(=O)oc2ccccc21)N1CCOCC1 | i | x | -8 | 8 | i | -19 | x | x | x | x | x | x
Cc1ccc(-c2oc3ccccc3c(=O)c2O)cc1 | i | 106* | 0 | 5 | i | 5 | 0.0099* | 0.1* | 0.081* | 0.095* | 0.097* | 0.08*
Cc1ccc2[nH]c3c(N4CCN(Cc5ccccc5)CC4)ncnc3c2c1 | i | x | -25 | 42 | i | 13 | 0.0064 | 0.005 | 0.022* | 0.0076 | u | 0.011
CCc1ccc(S(=O)(=O)NC(=S)NC2CCCCC2)cc1 | i | 32* | 21* | 24 | 23* | 5 | 0.026* | 0.071* | u | 0.05* | 0.06* | 0.018*
CCCn1nnnc1NCc1ccccc1OCC | i | x | -6 | -2 | i | 13 | x | x | x | x | x | x
Cc1ccc(S(=O)(=O)NCc2ccco2)cc1C | i | 0.019 | -3 | -3 | i | 2 | x | x | x | x | x | x
CC(C)n1c(O)c(N=NC(=O)C2COc3ccccc3O2)c2ccccc21 (stereo not given) | i | 10* | 23* | 27 | i | -18 | 0.0081 | 0.028* | 0.033 | 0.03* | 0.031* | 0.026*
SMILES | KCNQ1 block | Cl transport mod | hERG protect | AI-2 QS modul | KCNQ1 pot | SUMO Mot1 rescue | KCC2 secondary | KCC2 bumet counter | KCC2 secondary2 | HEK counter1 | KCC2 retest ouab | HEK293 Tl flux2
CC(C)CC(c1nnnn1C1CCCC1)N1CCN(C(=O)c2ccco2)CC1 (stereo not given) | i | 0.57 | -13 | 24 | i | 69 | x | x | x | x | x | x
O=C(O)c1ccc(CNC(=O)C23CC4CC(CC(C4)C2)C3)cc1 | i | x | -1 | 8 | i | 87 | x | x | x | x | x | x
CCC(=O)N(CCC(Cc1ccccc1)c1ccco1)Cc1ccco1 (stereo not given) | i | -3.9* | -23 | 33 | i | 13 | 0.0066 | 0.0026* | 0.029 | 0.0046* | 0.013* | 0.0069*
COc1ccc(NC(=S)NNC(=O)c2nnn(-c3ccccc3)c2C)cc1 | i | -2 | -8 | 34 | i | -3 | x | x | x | x | x | x
Cc1nn(CC(=O)Nc2ccc3c(c2)oc2ccccc23)c(=O)c2ccccc12 | i | 0.22 | -8 | -39 | i | 13 | x | x | x | x | x | x
CN1CCN(C(c2cccnc2)c2ccc3cccnc3c2O)CC1 (stereo not given) | i | x | -7 | -47 | i | 174 | x | x | x | x | x | x
COc1ccc(NC(=O)/C(=C/c2ccc3c(c2)OCO3)NC(C)=O)cc1 | i | 0.69 | -12 | 10 | i | 56 | x | x | x | x | x | x
